In PMC3082000 (Bioorganic & medicinal chemistry letters, 2010):

Key:
M2-M5 = assay: counter-screening against M2-M5; format: cell-based; conditions: read-out: M2-M5 EC50; selectivity counter-screen
M1 [1] = molecular target: T1, M1 (Rattus norvegicus, UniProt P08482); assay: real-time cell-based calcium-mobilization assay, M1 PAM
T1 sequence (P08482 1-460): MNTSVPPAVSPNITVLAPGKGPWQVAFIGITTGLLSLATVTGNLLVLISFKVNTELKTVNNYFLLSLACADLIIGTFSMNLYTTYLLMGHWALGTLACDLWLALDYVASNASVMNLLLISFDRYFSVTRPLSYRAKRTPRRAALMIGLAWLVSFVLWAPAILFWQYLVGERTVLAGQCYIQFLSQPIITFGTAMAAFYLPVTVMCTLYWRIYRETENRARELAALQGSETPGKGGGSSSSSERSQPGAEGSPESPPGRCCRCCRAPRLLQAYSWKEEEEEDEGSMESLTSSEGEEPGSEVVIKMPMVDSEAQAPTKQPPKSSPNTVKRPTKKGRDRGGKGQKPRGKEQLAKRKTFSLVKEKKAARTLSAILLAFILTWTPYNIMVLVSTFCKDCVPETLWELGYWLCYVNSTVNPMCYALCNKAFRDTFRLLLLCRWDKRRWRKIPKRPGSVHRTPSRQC

[2] = test system: biogenic amines (D2, H-HT2B, etc…); assay: Lead Profile screen at Ricerca, radioligand binding
TREx293-hM1 cells = assay: APP processing: M1-stimulated APPsα release, Western blot; format: cell-based, human; conditions: for APPsα release, in combination with low dose CCh: 2 μM with 100 nM CCh
Method in brief: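 Stable human M1-overexpressing TREx293 cells, plated 2 days before use, were pretreated 15 min with 2 μM test compound or DMSO. Carbachol (100 nM or 10 μM) was then added, and medium was conditioned 1 h at 37°C. Endogenous APPsα in conditioned medium was detected by Western blot.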

M1-M5 = assay: Lead Profile screen at Ricerca, orthosteric binding
[3] = cited from earlier work
M1 [4] = molecular target: T1, M1; conditions: cited from earlier work
solubility = format: physicochemical

With `Cc1cc(NC(=O)CS(=O)(=O)c2cn(Cc3ccccc3Cl)c3ccccc23)no1` [compound 7] the EC50 (M2-M5) was greater than 30 µM.

For `Cc1cc(NC(=O)CS(=O)(=O)c2cn(Cc3cc(Br)ccc3F)c3ccccc23)no1` [15j, 2-((1-(5-bromo-2-fluorobenzyl)-1H-indol-3-yl)sulfonyl)-N-(5-methylisoxazol-3-yl)acetamide], the improvement in potency (M1 [1]; relative to the non-fluorinated bromine analog) was roughly 3 fold, the “selectivity versus the biogenic amines” value [2] was “selective” and the EC50 (M2-M5) was greater than 30 µM. For the same molecule, the “APPsα release, in combination with low dose CCh” value (TREx293-hM1 cells; TREx293-hM1 cells, listed as ML169) was “potentiates the CCh-mediated non-amyloidogenic APPsα release to the same degree as 10 μM CCh”, the “APPsα release, in combination with low dose CCh” value (TREx293-hM1 cells; TREx293-hM1 cells, listed as VU04505652) was “potentiates the CCh-mediated non-amyloidogenic APPsα release” and the “APPsα release, compound alone” value (TREx293-hM1 cells; 2 μM, TREx293-hM1 cells) was “no effect”. The “orthosteric binding at M1-M5” value (M1-M5) was “no orthosteric binding”.

In the case of `C[N+](C)(C)CCOC(N)=O` [carbachol, reference compound], the “soluble APP (APPsα)” value (TREx293-hM1 cells; 100 nM) is reported as “modest increase” and the “soluble APP (APPsα)” value (TREx293-hM1 cells; 10 μM) is reported as “significant increase”.

For `Cn1cc(-c2ccc(CN3C(=O)C(=O)c4ccccc43)c(F)c2)cn1` [compound 3], the brainAUC/plasmaAUC [3] is listed as roughly 0.1 and the “efficacy (% ACh Max)” value (M1 [4]) is listed as 60 % ACh Max.

Molecule `Cc1cc(NC(=O)CS(=O)(=O)c2cn(Cc3cccc(-c4cn[nH]c4)c3)c3cc(F)cc(F)c23)no1` [15e] has an EC50 (M2-M5) greater than 30 µM.

With `CCC(C)n1cc(-c2cccc(Cn3cc(S(=O)(=O)CC(=O)Nc4cc(C)on4)c4ccccc43)c2)cn1` (stereo not drawn) [14c] the “M1 EC50” value (M1 [1]; average of at least three independent determinations) was “inactive”.

For `Cc1cc(NC(=O)CS(=O)(=O)c2cn(Cc3cccc(Br)c3)c3ccccc23)no1` [13g], the solubility (solubility) was “poor”.
